Measurements from different studies.
Compare with care: the assays were run in different laboratories.
MAP2K3: Dual specificity mitogen-activated protein kinase kinase 3 (MAP2K3, Homo sapiens, UniProt P46734)
BCHE: Cholinesterase (BCHE, Equus caballus, UniProt P81908)

| SMILES | target | read-out | mode | technique | tested at | quantity | value |
| --- | --- | --- | --- | --- | --- | --- | --- |
| CCN(CC)CCCC[C@H](NC(=O)[C@H](CC(C)C)NC(=O)[C@H](C)NC(=O)[C@H](Cc1ccccc1)NC(=O)c1ccc(C(C)(C)C)cc1)C(=O)N[C@@H](CO)C(=O)OC | Peregrin, bromodomain (BRPF1, Homo sapiens, UniProt P55201) | thermal stability | – | DSF | 25 µM | ΔTm | 0.47 °C |
| C[C@]12CC[C@@H]3c4ccc(OC(=O)N(CCCl)CCCl)cc4CC[C@H]3[C@@H]1CC[C@@H]2OP(=O)(O)O | Tyrosine-protein phosphatase non-receptor type 11 (PTPN11, Homo sapiens, UniProt Q06124) | binding | – | SPR | – | koff | 0.02 s⁻¹ |
| COc1ncccc1-c1cnn2ccc(N3CCN(C(=O)OC(C)C)CC3)nc12 | MAP2K3 | binding | – | competition with immobilised ligand | 1 µM | remaining binding | 80% |
| C#Cc1n[nH]c2c(-c3cn([C@@H](C)c4ccccn4)c(=O)[nH]c3=O)cc(F)cc12 | BDNF/NT-3 growth factors receptor (NTRK2, Homo sapiens, UniProt Q16620) | enzyme activity | inhibitor | – | 0.1 µM | inhibition | 3.7% |
| COc1cc2c(cc1OC)C(=O)N(CC1CCN(Cc3cccc(C#N)c3)CC1)C2 | BCHE | enzyme activity | inhibitor | Ellman | 1 µM | inhibition | 15.6% |
| Nc1ncc(-c2nc(N3CCOCC3)nc(N3CCOCC3)n2)c(C(F)F)n1 | Mitogen-activated protein kinase kinase kinase 6 (MAP3K6, Homo sapiens, UniProt O95382) | binding | – | competition with immobilised ligand | 10 µM | remaining binding | 76% |
| COc1cccc(CN2CCC(CN3Cc4cc(OC)c(OC)cc4C3=O)CC2)n1 | BCHE | enzyme activity | inhibitor | Ellman | 1 µM | inhibition | -2% |
| O=P(O)(O)O[C@H]1O[C@H](CO)[C@@H](O)[C@H](O)[C@H]1O | Glycogen phosphorylase, muscle form (PYGM, Oryctolagus cuniculus, UniProt P00489) | enzyme activity | substrate | – | – | Km | 920 µM |
| COc1cc2c(cc1OC)C(=O)N(Cc1ccccn1)C2 | BCHE | enzyme activity | inhibitor | Ellman | 1 µM | inhibition | -8.8% |
| Cc1nn(C)cc1-c1nc2c(N3CCN(Cc4ccc(Cl)cc4)CC3)c(Cl)cnc2[nH]1 | MAP2K3 | binding | – | competition with immobilised ligand | 1 µM | remaining binding | 100% |
| COc1cc2c(cc1OC)C(=O)N(Cc1cnc3c(c1)OCCN3C)C2 | BCHE | enzyme activity | inhibitor | Ellman | 1 µM | inhibition | 13.6% |
| Cn1cc(-c2cc(F)cc(N3CCn4c(cc5c4CCCC5)C3=O)c2CO)cc(Nc2ccc(N3CCN(C4COC4)CC3)cn2)c1=O | SRSF protein kinase 2 (SRPK2, Homo sapiens, UniProt P78362) | enzyme activity | inhibitor | – | 0.1 µM | inhibition | 3% |
